From article PMC4171190 (Fitoterapia, 2014)
Read-outs that look alike come from different tables or passages of the source. Marks after values point to notes of the source that are not given here. Each block holds one molecule with its values, some of them ahead of it.

Columns and labels:
alpha7 nAChR = alpha7 nAChR (Rattus norvegicus, UniProt Q05941); test: [3H]-MLA displacement from rat hippocampal membranes; assay type: binding
[1] = target: nicotinic binding sites on BV2 membranes; test: [3H]-epibatidine saturation binding on BV2 membranes; parameters: species or system murine; conditions: read-out: Kd, saturation binding; BV2 microglia membranes
[2] = tested on: LPS stimulated BV2 microglia; test: Inhibition of TNF-alpha release from LPS stimulated BV2 microglia; assay type: cell-based, murine; conditions: flavonoid alone; 10μg/ml LPS 24h
Procedure, shortened: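 Murine BV2 cells seeded at 5×10^5 cells/well in 24-well plates, adhered overnight, then given 1h serum-free pretreatment with test compound (±10μM MLA or 1μM nicotine) before 10μg/ml LPS for 24h. Supernatants frozen, then assayed by mouse TNF-alpha ELISA. Release expressed as % of LPS alone, normalised to resazurin viability when groups differed. Sigmoidal fits, fixed vs variable slope compared by F-test.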

[3] = tested on: LPS stimulated BV2 microglia; test: Inhibition of NO release from LPS stimulated BV2 microglia; assay type: cell-based, murine
Procedure, shortened: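 BV2 murine microglia (DMEM/F-12, 10% FBS, 37°C, 5% CO2) trypsinised, seeded 5×10^5 cells/well in 24-well plates, adhered overnight. Pretreated 1h serum-free with test compound (±10μM MLA or 1μM nicotine), then 10μg/ml LPS for 24h. Supernatant nitrite read immediately by Griess, A550, against NaNO2 standard. Expressed as % of LPS alone; sigmoidal fits, fixed vs variable slope compared by F-test.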

[4] = IC50 [3H]-MLA displacement, rat hippocampal membranes, 2nM [3H]-MLA
[5] = pIC50 [3H]-MLA displacement, rat hippocampal membranes, 2nM [3H]-MLA

Chain of alpha7 nAChR (Q05941 23-502): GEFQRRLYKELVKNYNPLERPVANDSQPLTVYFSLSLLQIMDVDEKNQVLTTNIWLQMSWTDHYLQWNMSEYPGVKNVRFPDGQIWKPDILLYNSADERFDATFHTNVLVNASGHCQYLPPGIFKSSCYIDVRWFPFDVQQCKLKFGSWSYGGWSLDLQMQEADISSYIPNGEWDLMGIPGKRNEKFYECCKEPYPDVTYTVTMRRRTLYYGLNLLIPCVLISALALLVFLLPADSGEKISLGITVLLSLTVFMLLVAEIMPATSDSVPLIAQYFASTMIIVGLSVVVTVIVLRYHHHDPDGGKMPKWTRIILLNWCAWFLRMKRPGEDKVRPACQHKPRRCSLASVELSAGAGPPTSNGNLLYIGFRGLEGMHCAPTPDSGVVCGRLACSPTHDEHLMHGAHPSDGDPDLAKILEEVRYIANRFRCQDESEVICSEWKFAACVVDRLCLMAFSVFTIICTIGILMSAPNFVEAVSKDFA

SMILES: O=c1c(O)c(-c2ccc(O[C@@H]3O[C@H](CO)[C@@H](O)[C@H](O)[C@H]3O)c(O)c2)oc2cc(O)cc(O)c12 [Spiraeoside]
IC50 (alpha7 nAChR; [4]): 8.35 µM

IC50 (alpha7 nAChR; [4]): 238 µM
SMILES: COc1ccc(-c2oc3cc(O)cc(O)c3c(=O)c2O)cc1O [Tamarixetin]

SMILES: COc1cc(-c2[o+]c3cc(O)cc(O)c3cc2O[C@@H]2O[C@H](CO)[C@@H](O)[C@H](O)[C@H]2O)cc(O)c1O [Petunidin-3-glucoside]
pIC50 [3H]-MLA displacement (alpha7 nAChR; rat hippocampal membranes, 2nM [3H]-MLA): 2.464 ± 0.95
IC50 (alpha7 nAChR; read-out: IC50 [3H]-MLA displacement, rat hippocampal membranes, 2nM [3H]-MLA): 3430 µM

SMILES: Clc1ccc(C2CC3CCC2N3)cn1 (centres unmarked) [[^3H]-epibatidine]
Kd [1]: 0.0065 µM

SMILES: COc1cc(O)c2c(=O)c(O)c(-c3ccc(O)c(O)c3)oc2c1 [Rhamnetin]
Hill slope, inhibition of TNF-alpha release [2]: -3.5 ± 4.1
IC50 (alpha7 nAChR; [5]): 1.11 µM

SMILES: O=c1c(-c2ccc(O)cc2)coc2cc(O[C@@H]3O[C@H](CO)[C@@H](O)[C@H](O)[C@H]3O)ccc12 [Daidzin]
IC50 (alpha7 nAChR; [4]): 120 µM

SMILES: COc1cc(-c2oc3cc(O)cc(O)c3c(=O)c2O)ccc1O [Isorhamnetin]
IC50 (alpha7 nAChR; [4]): 46.5 µM
IC50 (alpha7 nAChR; [5]): 46.6 µM

SMILES: COc1cc(O)c2c(c1)O[C@H](c1ccc(O)cc1)CC2=O [Sakuranetin]
Hill slope, inhibition of TNF-alpha release [2]: -1.0 ^**
effect of added MLA on anti-inflammatory properties (NO and TNF-alpha release) ([3]; addition of MLA, LPS stimulated BV2): no effect
Hill slope, inhibition of NO release ([3]; flavonoid alone, 10μg/ml LPS 24h): -1.0 ^**

SMILES: CN1CCC[C@H]1c1cccnc1 [nicotine, (-)-nicotine]
effect alone on LPS induced release of inflammatory mediators ([3]; 1μM, alone): no effect alone
effect of mecamylamine on inhibition of NO release ([3]; 10μM mecamylamine): blocked
maximal inhibition of LPS elicited release of NO ([3]; 1h pretreatment, 10μg/ml LPS 24h): ~20%

IC50 (alpha7 nAChR): 14.3 µM
SMILES: O=c1c(O)c(-c2ccc(O)c(O)c2)oc2cc(O)c(O)c(O)c12 [Quercetagetin]

SMILES: COc1cc(-c2[o+]c3cc(O)cc(O)c3cc2O)cc(OC)c1O [Malvidin]
IC50 (alpha7 nAChR): 90 µM

IC50 (alpha7 nAChR; [4]): 496 µM
SMILES: O=c1c(O[C@@H]2O[C@H](CO)[C@@H](O)[C@H](O)[C@H]2O)c(-c2ccc(O)cc2)oc2cc(O)cc(O)c12 [Astragalin]

IC50 (alpha7 nAChR; [4]): 66.1 µM
SMILES: O=c1cc(-c2ccccc2)oc2cc(O)c(O)c(O)c12 [Baicalein]

IC50 (alpha7 nAChR; [5]): 21.5 µM
SMILES: O=c1c(O[C@@H]2O[C@H](CO)[C@@H](O)[C@H](O)[C@H]2O)c(-c2ccc(O)c(O)c2)oc2cc(O)cc(O)c12 [Isoquercitrin]

IC50 (alpha7 nAChR; [4]): 11.4 µM
IC50 (alpha7 nAChR; [5]): 11.5 µM
SMILES: O=c1c(O)c(-c2ccc(O)c(O)c2)oc2cc(O)cc(O)c12 [Quercetin]
